Laboratory results: ChEMBL document CHEMBL4177574, “A novel class of Plasmodial ClpP protease inhibitors as potential antimalarial agents” (Bioorg Med Chem, 2017)
Activity calls are given as the source filed them. No cut-off for these calls is given here. Where a SMILES comes first, the peptide text is derived from it. The star is where a group is joined. Cbz = O=C(OCc1ccccc1)*; OBn = c1ccc(CO*)cc1

Legend:
[1] = test system: Plasmodium falciparum; assay: Antimalarial activity against Plasmodium falciparum 3D7 assessed as inhibition of parasite growth incubated for 96 hrs in presence of 4% haematocrit by SYBR green dye based assay; type: functional, organism-based
Outline: (§1)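 P. falciparum 3D7 in RPMI with 0.5% albumax at 4% haematocrit, sorbitol-synchronized, starting parasitaemia ~1%. Compound added at final 0–100 µM, with DMSO in control wells. Growth ran 96 h and was read by SYBR green DNA-dye fluorescence. Triplicate wells, experiment repeated twice; IC50 derived from these.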

[2] = Inhibition of recombinant Plasmodium falciparum ClpP expressed in Escherichia coli BL21(DE3) using Suc-LLVY-AMC substrate incubated for 3 to 6 hrs by fluorimetric assay
Outline: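 The protease domain of PfClpP (aa 168–370) was His-tagged in pET28a, expressed in E. coli BL21(DE3) with 1 mM IPTG at 37 °C for 3–4 h, Ni-NTA purified and BCA quantified. Assay used 13 µM enzyme in 0.1 M sodium acetate pH 7.0 with 1.0 mM DTT and 50 µM Suc-LLVY-AMC final. AMC fluorescence (ex 355/em 460) was followed continuously for 3–6 h at RT; IC50 by curve fitting.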

[3] = test system: Plasmodium falciparum; assay: Inhibition of apicoplast development in ACP-GFP expressing Plasmodium falciparum D10 assessed as induction of round stump-like structures at 10 uM measured at 90 to 96 hrs post dose by DAPI dye based confocal laser-scanning microscopy; type: functional, organism-based
[4] = test system: Plasmodium falciparum; assay: Inhibition of apicoplast development in ACP-GFP expressing Plasmodium falciparum D10 at 10 uM measured during second cycle by DAPI dye based confocal laser-scanning microscopy; type: functional, organism-based
Outline: (§2)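 D10 ACP-GFP parasites were grown like 3D7 with 100 nM pyrimethamine, and ring stages (8–10 hpi) were treated with compound. Parasites were sampled at 36/40 hpi and 72 hpi, DAPI-stained at 2 µg/mL final for 30 min at 37 °C, and imaged by confocal microscopy for apicoplast GFP morphology.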

[5] = test system: Plasmodium falciparum; assay: Inhibition of apicoplast development in ACP-GFP expressing Plasmodium falciparum D10 assessed as induction of round stump-like structures at 10 uM measured at 72 hrs post dose by DAPI dye based confocal laser-scanning microscopy; type: functional, organism-based; outline: as §2
[6] = test system: Plasmodium falciparum; assay: Inhibition of apicoplast growth in ACP-GFP expressing Plasmodium falciparum D10 at 10 uM measured during second cycle by DAPI dye based confocal laser-scanning microscopy; type: functional, organism-based; outline: as §2
[7] = test system: Plasmodium falciparum; assay: Antimalarial activity against Plasmodium falciparum 3D7 assessed as reduction in mature schizonts formation after 60 hrs post infection; type: functional, organism-based
[8] = test system: Plasmodium falciparum; assay: Effect on apicoplast development in ACP-GFP expressing Plasmodium falciparum D10 at 10 uM measured during first cycle by DAPI dye based confocal laser-scanning microscopy; type: functional, organism-based; outline: as §2
[9] = test system: Plasmodium falciparum; assay: Effect on nuclear division in ACP-GFP expressing Plasmodium falciparum D10 apicoplast at 10 uM measured at 96 hrs post dose by DAPI dye based confocal laser-scanning microscopy; type: functional, organism-based
[10] = test system: HeLa; assay: Cytotoxic activity against human HeLa cells assessed as reduction in cell viability incubated for 48 hrs by MTT assay
[11] = test system: Plasmodium falciparum; assay: Antimalarial activity against Plasmodium falciparum 3D7 assessed as inhibition of parasite growth at 100 uM incubated for 96 hrs in presence of 4% haematocrit by SYBR green dye based assay; type: functional, organism-based; outline: as §1
[12] = Ratio of IC50 for inhibition of recombinant Plasmodium falciparum ClpP expressed in Escherichia coli BL21(DE3) to IC50 for antimalarial activity against Plasmodium falciparum 3D7
[13] = Plasmodium falciparum, 3D7, 96 h, read-out: IC50

IC50 [2] [µM] | SMILES | IC50 [1] | Ki [2] | IC50 [1, 13] [µM] | Ki ([2]; read-out: Ki) [µM] | further results
> 100 | CCCOc1ccc(-c2nn(-c3ccccc3)cc2/C=C2\SC(=S)N(CCc3ccccc3)C2=O)cc1F | Not Active | Not Active |  |  | 
30.3 | Cc1cc(SCC(=O)NNC(=O)Cc2ccccc2)nc(SCCN2CCOCC2)n1 |  |  | 14.4 | 12.3 | 
40 | CCOC(=O)c1cnc(SCCN2CCOCC2)n(CC(=O)c2ccccc2)c1=O |  |  | 19 | 16 | 
44 | O=C(NCCCc1ccccc1)c1cnc(SCCN2CCOCC2)[nH]c1=O |  |  | 22 | 18 | 
34.7 | COc1ccc(C(=O)CSc2nc(C)cc(SCC(=O)NNC(=O)Cc3ccccc3)n2)cc1 |  |  | 11.8 | 14.2 | 
24 | O=C(CSc1ncc(C(=O)NCCCc2ccccc2)c(=O)n1Cc1ccccc1)c1ccccc1 |  |  | 20 | 10 | 
53 | O=C(CSc1ncc(C(=O)NCCCc2ccccc2)c(=O)n1Cc1ccccc1)c1ccc(O)cc1 |  |  | 9.2 | 21.6 | 
28.8 | Cc1cc(SCC(=O)NNC(=O)Cc2ccccc2)nc(SCC(=O)N2CCOCC2)n1 |  |  | 17.3 | 11.8 | 
37.4 | Cc1cc(SCC(=O)NNC(=O)Cc2ccccc2)nc(SCC(=O)c2ccc(C#N)cc2)n1 |  |  | 12.4 | 15.3 | 
10.5 | O=C(NCCCc1ccccc1)c1cnc(SCCN2CCOCC2)n(Cc2ccccc2)c1=O |  |  | 9 | 2.3 | Activity [3]: Active; inhibition [4]: Active; Activity [5]: Active; growth inhibition (GI) [6]: Active; Activity [7]: Active; Activity [8]: inactive; Activity [9]: inactive; IC50 [10]: > 5000 µM
46 | O=C(NCCCc1ccccc1)c1cnc(SCC(=O)N2CCOCC2)n(Cc2ccccc2)c1=O |  |  | 11.7 | 18.8 | 
> 100 | CCOC(=O)c1cnc(SCCN2CCOCC2)[nH]c1=O | Not Active | Not Active |  |  | 
> 100 | CCCc1cc(=O)oc2cc(OCC(=O)N[C@@H](CSCc3ccccc3)C(=O)O)ccc12 | Not Active | Not Active |  |  | 
28.3 | CCN(CC)c1ccc(C(=O)CSc2nc(C)cc(SCC(=O)NNC(=O)Cc3ccccc3)n2)cc1 |  |  | 12.1 | 11.6 | 
> 100 | CCc1ccc(CSc2ncc(Cl)c(C(=O)NCCC(=O)Nc3ccc(Cl)cc3)n2)cc1 | Not Active | Not Active |  |  | 
72.6 | O=C(CSc1ncc(C(=O)NCCCc2ccccc2)c(=O)n1Cc1ccccc1)NNC(=O)Cc1ccccc1 | Not Active |  |  | 29.5 | inhibition [11]: inactive

IC50 [2] [µM] | SMILES | IC50 [1] | Ki [2] | IC50 [1, 13] [µM] | Ki ([2]; read-out: Ki) [µM] | further results
92 | O=C(CSc1nc(SCC(=O)NCc2ccco2)nc(SCC(=O)NCc2ccco2)n1)NCc1ccco1 | Not Active |  |  | 38 | 
> 100 | CCN(CC)c1ccc(C(=O)CSc2ncc(C(=O)NCCCc3ccccc3)c(=O)n2Cc2ccccc2)cc1 |  | Not Active | 9.2 |  | 
> 100 | CC(C)C1Cc2c(sc3nc(SCC(=O)NCc4ccccc4)n(CCc4ccccc4)c(=O)c23)CO1 (stereo unspecified) | Not Active | Not Active |  |  | 
30 | CCc1nnc(NC(=O)CSc2nnc(-c3cc4ccccc4cc3O)n2CCOC)s1 |  |  | 27 | 12.1 | 
88 | O=C(COc1ccccc1)Nc1cc(NC(=O)COc2ccccc2)cc(C(=O)Nc2nccs2)c1 | Not Active |  |  | 36 | 
26 | Cc1cc(SCC(=O)NNC(=O)Cc2ccccc2)nc(SCC(=O)c2ccccc2)n1 |  |  | 75 | 11 | 
> 100 | N#Cc1ccc(C(=O)CSc2ncc(C(=O)NCCCc3ccccc3)c(=O)n2Cc2ccccc2)cc1 |  | Not Active | 13.7 |  | 
58.3 | CCOC(=O)CSc1ncc(C(=O)NCCCc2ccccc2)c(=O)n1Cc1ccccc1 |  |  | 15.9 | 23.8 | 
23 | CC(CCc1ccccc1)NC(=O)CSc1nc2sc3c(c2c(=O)n1CCc1ccccc1)CC(C(C)C)OC3 (stereo unspecified) |  |  | 25 | 9 | 
42 | CCOC(=O)c1cnc(SCC(=O)NNC(=O)Cc2ccccc2)[nH]c1=O |  |  | 82.5 | 17 | 
> 100 | O=C(O)c1cnc2n(c1=O)CC(c1ccccc1)=C(CN1CCOCC1)S2 |  | Not Active | 11 |  | 
> 100 | O=C(CNC(=O)OCc1ccccc1)N[C@@H](CCC(=O)OCc1ccccc1)C(=O)OCc1ccccc1 (Cbz-Gly-Glu(OBn)-OBn) | Not Active | Not Active |  |  | 
45 | COc1ccc(C(=O)CSc2ncc(C(=O)NCCCc3ccccc3)c(=O)n2Cc2ccccc2)cc1 |  |  | 2.4 | 18 | Ratio IC50 [12]: 20
> 100 | CCCCOc1ccc(-c2nn(-c3ccccc3)cc2/C=C(\C#N)C(=O)NCc2ccco2)c(C)c1 | Not Active | Not Active |  |  | 
> 100 | COc1ccc(CNC(=O)C(=O)N/N=C/c2ccc(CNS(=O)(=O)c3ccc(Br)cc3)o2)cc1 | Not Active | Not Active |  |  | 
> 100 | COc1cccc(NC(=O)CSc2nc3sc4c(c3c(=O)n2CCc2ccccc2)CC(C(C)C)OC4)c1 (stereo unspecified) | Not Active | Not Active |  |  | 
